Published values of several laboratories.
Protocols differ between the studies behind these lines. Converted amounts (≈) assume the structure as drawn.

Structure (SMILES)	target or system	assay	test system	conditions	endpoint	value
CN(C)C/C=C/C(=O)Nc1cc2c(Nc3ccc(F)c(Cl)c3)ncnc2cc1O[C@H]1CCOC1	KB-C2	cell growth or viability, ATP luminescence	–	6 µM, 12 days, 3D culture	viability	92.7%
O=C(Nc1cncc(-c2nc3ccccc3o2)c1)c1ccc(N2CCNCC2)c([N+](=O)[O-])c1	BJ	cell growth or viability, ATP luminescence	–	–	EC50	> 20 µM
CC[C@H]1OC(=O)[C@H](C)[C@@H](O[C@H]2C[C@@](C)(OC)[C@@H](O)[C@H](C)O2)[C@H](C)[C@@H](O[C@@H]2O[C@H](C)C[C@H](N(C)C)[C@H]2O)[C@](C)(OC)C[C@@H](C)C(=O)[C@H](C)[C@@H](O)[C@]1(C)O	Helicobacter pylori	microbial growth, broth dilution	–	0.24 µg/mL	inhibition	81.3%
c1ccc(-c2cccc(Nc3nccc(NC4CCCCC4)n3)c2)cc1	BJ	cell growth or viability, ATP luminescence	–	72 h	EC50	> 5 µM
O=c1cc(-c2ccc(O)cc2)oc2cc(O)cc(O)c12	Helicobacter pylori	microbial growth, broth dilution	–	3.9 µg/mL	inhibition	100%
C[C@H](Nc1ccnc(Nc2cccc(-c3cccnc3)c2)n1)C(=O)O	BJ	cell growth or viability, ATP luminescence	–	72 h	EC50	> 9 µM
CO/N=C(\C(=O)N[C@@H]1C(=O)N2C(C(=O)O)=C(CSc3nc(=O)c(=O)[nH]n3C)CS[C@H]12)c1csc(N)n1	Salmonella enterica	microbial growth	F98, TYPHIMURIUM	20 h, pH 7	MIC	0.125 µg/mL (≈ 0.225 µM)
O=C(O)c1ccc(O)cc1	Helicobacter pylori	microbial growth, broth dilution	–	62.5 µg/mL	inhibition	100%
O=C(N[C@H](CO)[C@H](O)c1ccc([N+](=O)[O-])cc1)C(Cl)Cl	Salmonella enterica	microbial growth	–	20 h, pH 7	MIC	2 µg/mL (≈ 6.19 µM)
CCCCNc1ccnc(Nc2cccc(-c3cccnc3)c2)n1	BJ	cell growth or viability, ATP luminescence	–	72 h	EC50	> 17 µM
Cc1cc(NS(=O)(=O)c2ccc(N)cc2)no1	Salmonella enterica	microbial growth	ENTERITIDIS	20 h, pH 5.5	MIC	128 µg/mL (≈ 505 µM)
O=c1cc(-c2ccc(O)c(O)c2)oc2cc(O)cc(O)c12	Helicobacter pylori	microbial growth, broth dilution	–	3.9 µg/mL	inhibition	100%
COC(=O)c1cccc(-c2cccc(Nc3nccc(NC(C)C)n3)c2)c1	BJ	cell growth or viability, ATP luminescence	–	72 h	EC50	13.2 µM
CN(C)[C@@H]1C(O)=C(C(N)=O)C(=O)[C@@]2(O)C(O)=C3C(=O)c4c(O)cccc4[C@@](C)(O)[C@H]3C[C@@H]12	Salmonella enterica	microbial growth	ENTERITIDIS	20 h, pH 7.2	MIC	2 µg/mL (≈ 4.5 µM)
